Test results: paper PMC3210410 (Bioorganic & medicinal chemistry letters, 2011)
Where two headings read alike, the source gives them in different places.

Legend:
Format in all cases: biochemical
MMP-13 [1] = target: T1, MMP-13 (Homo sapiens, UniProt P45452); test: FRET triple-helical peptide; conditions: for MMP-13 % Inhibition: 40 μM compound, fTHP-15 substrate, triplicate
Outline: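 Triple-helical fTHP-15 FRET substrate, whose conformation engages protease secondary binding sites (exosites), cleaved by MMP-13 with each test compound at 40 μM. Activity is reported as percent inhibition from triplicate assays.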

MMP-13 [2] = target: T1, MMP-13; test: Single inhibitor kinetic assays with MMP-13 and fTHP-15; conditions: for mode of inhibition of MMP-13-mediated hydrolysis of the fTHP: Lineweaver-Burk plot, lines crossing on X axis
MMP-13 [3] = target: T1, MMP-13; test: RP-HPLC-based secondary screen for artifactual inhibition; conditions: data not shown
Outline: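 Checks for fluorescence artifacts in the FRET assay. […] fTHP-15 substrate is analysed by RP-HPLC before and after adding test compound, so fluorescence interference can be separated from true inhibition of MMP-13.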

ADAM17/TACE = ADAM17/TACE (Homo sapiens, UniProt P78536); test: TACE inhibition; conditions: data not shown
MMP-13 [4] = target: T1, MMP-13; test: Dual inhibition kinetic assays; conditions: compound 4 with either compound 1 or 3

ADAM17/TACE, sequence (P78536 215-824): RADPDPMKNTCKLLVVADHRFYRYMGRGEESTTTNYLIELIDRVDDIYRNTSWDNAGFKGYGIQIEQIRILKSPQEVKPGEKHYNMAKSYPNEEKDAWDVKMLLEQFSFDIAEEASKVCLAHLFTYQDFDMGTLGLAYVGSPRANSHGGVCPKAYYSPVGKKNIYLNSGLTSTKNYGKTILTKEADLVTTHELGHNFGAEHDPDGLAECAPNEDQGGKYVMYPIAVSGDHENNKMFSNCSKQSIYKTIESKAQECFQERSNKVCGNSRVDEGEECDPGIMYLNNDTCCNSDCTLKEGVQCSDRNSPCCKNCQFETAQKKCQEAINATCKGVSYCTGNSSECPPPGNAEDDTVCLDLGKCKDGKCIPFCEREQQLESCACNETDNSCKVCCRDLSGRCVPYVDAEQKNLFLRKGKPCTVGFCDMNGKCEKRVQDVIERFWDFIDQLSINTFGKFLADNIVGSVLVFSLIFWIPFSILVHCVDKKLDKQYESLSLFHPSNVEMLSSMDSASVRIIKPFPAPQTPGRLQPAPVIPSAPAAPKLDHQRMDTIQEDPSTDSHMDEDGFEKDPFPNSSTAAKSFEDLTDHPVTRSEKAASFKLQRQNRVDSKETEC

CCCc1cc(O)nc(SCc2ccc(Cl)cc2)n1 [Compound 9]
MMP-13 % Inhibition (MMP-13 [1]; SD <10% (Table 1)): inactive

Oc1nc(SCc2ccc(Cl)cc2)nc2ccccc12 [Compound 16]
MMP-13 % Inhibition (MMP-13 [1]; SD <10% (Table 1)): inactive

O=C(CSc1nc2c(c(=O)[nH]1)CCC2)c1ccccc1 [Compound 30]
MMP-13 % Inhibition (MMP-13 [1]; SD <10% (Table 2)): inactive

Cc1cccc(CSc2nc(O)c3c(n2)CCCC3)c1 [Compound 34]
MMP-13 % Inhibition (MMP-13 [1]; SD <10% (Table 2)): inactive

O=c1[nH]c(SCc2ccc(Cl)cc2)nc(O)c1Cc1ccccc1 [Compound 18]
MMP-13 % Inhibition (MMP-13 [1]; SD <10% (Table 1)): inactive

COC(=O)c1ccc(CSc2nc3c(c(=O)[nH]2)CCC3)cc1 [Compound 24, methyl 4-[(4-oxo-1,5,6,7-tetrahydrocyclopenta[d]pyrimidin-2-yl)sulfanylmethyl] benzoate]
inhibition at 40 µM (MMP-13 [1]; read-out: MMP-13 % Inhibition): 62.5%
mode of inhibition of MMP-13-mediated hydrolysis of the fTHP (MMP-13 [2]): non-competitive
inhibition in RP-HPLC secondary screen (MMP-13 [3]): inhibitors
inhibition of TACE (ADAM17/TACE): do not inhibit

O=c1[nH]c(SCc2coc(-c3cccc(Cl)c3)n2)nc2c1CCC2 [Compound 31]
MMP-13 % Inhibition (MMP-13 [1]; SD <10% (Table 2)): inactive

CC(=O)Nc1c(O)nc(SCc2ccc(Cl)cc2)nc1O [Compound 19]
MMP-13 % Inhibition (MMP-13 [1]; SD <10% (Table 1)): inactive

Oc1nc(SCc2ccc(Cl)cc2)nc2c1CCC2 [Compound 4]
inhibition at 40 µM (MMP-13 [1]; read-out: Inhibition (%) at [inhibitor] = 40 μM, MMP-13): 51%
inhibition of TACE (ADAM17/TACE): do not inhibit
binding relation in dual inhibition kinetics (MMP-13 [4]): non-mutually exclusive binding

Cc1ccc(CSc2nc(O)c3c(n2)CCC3)cc1 [Compound 20, 2-[(4-methylphenyl)methylsulfanyl]-1,5,6,7-tetrahydrocyclopenta[d]pyrimidin-4-one]
inhibition at 40 µM (MMP-13 [1]; read-out: MMP-13 % Inhibition): 68.7%
mode of inhibition of MMP-13-mediated hydrolysis of the fTHP (MMP-13 [2]): non-competitive
fold more potent as MMP-13 inhibitor than lead compound 4 (MMP-13 [2]; relative to compound 4): approximately 5 fold
inhibition in RP-HPLC secondary screen (MMP-13 [3]): inhibitors
inhibition of TACE (ADAM17/TACE): do not inhibit

Cc1oc(-c2cccc(Cl)c2)cc1CSc1nc2c(c(=O)[nH]1)CCC2 [Compound 32]
MMP-13 % Inhibition (MMP-13 [1]; SD <10% (Table 2)): Inactive

Oc1[nH]c(SCc2ccc(Cl)cc2)nc2nncc1-2 [Compound 17]
MMP-13 % Inhibition (MMP-13 [1]; SD <10% (Table 1)): inactive
